Data as given in ChEMBL document CHEMBL1122774, “Tri- and tetrapeptide analogues of kinins as potential renal vasodilators” (J Med Chem, 1984).
Peptide text beside a SMILES is read from it. * marks the point of attachment. Butanoyl(4-(4-HOPh)) = O=C(CCCc1ccc(O)cc1)*

The molecules below were run on Canis familiaris (assay: In vivo percent change in renal blood flow at 30 ug/Kg/min.).
Type: functional, Canis lupus familiaris, Kidney
Summary of the method: (§1)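 Primary screen in anesthetized dogs (7-17 kg). Drug infused separately at 3, 30 and 300 µg/(kg min), each infusion lasting 5 min, at about 15-min intervals. Read-outs are renal blood flow, mean arterial blood pressure, heart rate, and RVR (MABP / mean RBF), as percent change. Significance thresholds are defined per number of dogs; n = 1-3 dogs.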
For `CC(CN[C@@H](CCCN=C(N)N)C(=O)O)(Cc1ccccc1)NC(=O)[C@@H]1CCCN1` (stereo not given in full), the Change was 8%.

What follows are molecules tested on Canis familiaris (assay: Renal vasodilator activity in anesthetized dogs and percent change in renal vascular resistance (RVR) was determined at 30 ug/Kg/min).
Type: functional, Canis lupus familiaris
Summary of the method: as §1
Work on `Cl.NCCCNC(=O)[C@H](Cc1ccccc1)NC(=O)[C@@H]1CCCN1C(=O)CCCc1ccccc1` yielded a Change of -3.8%.
`O=C(NCC(=O)N1CCC[C@H]1C(=O)O)[C@H](Cc1ccccc1)NC(=O)[C@@H]1CCCN1C(=O)CCCc1ccc(O)cc1` ({Butanoyl(4-(4-HOPh))}-PFGP-OH) showed a Change of 74.5%.

Each molecule was assayed on Canis familiaris (assay: In vivo percent change in canine heart rate at 3 ug/Kg/min.).
Type: functional, Canis lupus familiaris
Summary of the method: as §1
`N=C(N)NCCC[C@H](NC[C@H](Cc1ccccc1)NC(=O)[C@@H]1CCCN1)C(=O)O` was tested, and the Change was -3%.
Work on `Cl.NCCCNC(=O)[C@H](Cc1ccccc1)NC(=O)[C@@H]1CCCN1C(=O)CCCc1ccccc1` yielded a Change of 0%.
`Cl.Cl.NCCCNC(=O)[C@H](Cc1ccccc1)NC(=O)[C@@H]1CCCN1` was tested, and the Change was -1.5%.
In the case of `CC(CN[C@@H](CCCN=C(N)N)C(=O)O)(Cc1ccccc1)NC(=O)[C@@H]1CCCN1` (stereo not given in full), the Change is reported as 0%.
For `O=C(NCC(=O)N1CCC[C@H]1C(=O)O)[C@H](Cc1ccccc1)NC(=O)[C@@H]1CCCN1C(=O)CCCc1ccc(O)cc1` ({Butanoyl(4-(4-HOPh))}-PFGP-OH), the Change was -2.5%.

Each molecule was assayed on Canis familiaris (assay: In vivo percent change in canine heart rate at 30 ug/Kg/min.).
Type: functional, Canis lupus familiaris
Summary of the method: as §1
Molecule `N=C(N)NCCC[C@H](NC[C@H](Cc1ccccc1)NC(=O)[C@@H]1CCCN1)C(=O)O` has a Change of 0%.
Work on `Cl.NCCCNC(=O)[C@H](Cc1ccccc1)NC(=O)[C@@H]1CCCN1C(=O)CCCc1ccccc1` yielded a Change of 0%.
`Cl.Cl.NCCCNC(=O)[C@H](Cc1ccccc1)NC(=O)[C@@H]1CCCN1` gave a Change of -1%.
`CC(CN[C@@H](CCCN=C(N)N)C(=O)O)(Cc1ccccc1)NC(=O)[C@@H]1CCCN1` (stereo not given in full) gave a Change of 4%.
For `O=C(NCC(=O)N1CCC[C@H]1C(=O)O)[C@H](Cc1ccccc1)NC(=O)[C@@H]1CCCN1C(=O)CCCc1ccc(O)cc1` ({Butanoyl(4-(4-HOPh))}-PFGP-OH), the Change was -1.5%.

What follows are molecules tested on Canis familiaris (assay: In vivo percent change in canine heart rate at 300 ug/Kg/min.).
Type: functional, Canis lupus familiaris
Summary of the method: as §1
For `N=C(N)NCCC[C@H](NC[C@H](Cc1ccccc1)NC(=O)[C@@H]1CCCN1)C(=O)O`, the Change was 0%.
`Cl.NCCCNC(=O)[C@H](Cc1ccccc1)NC(=O)[C@@H]1CCCN1C(=O)CCCc1ccccc1` was tested, and the Change was -5.3%.
`Cl.Cl.NCCCNC(=O)[C@H](Cc1ccccc1)NC(=O)[C@@H]1CCCN1` was tested, and the Change was -1%.
`CC(CN[C@@H](CCCN=C(N)N)C(=O)O)(Cc1ccccc1)NC(=O)[C@@H]1CCCN1` (stereo not given in full) showed a Change of -7%.
`O=C(NCC(=O)N1CCC[C@H]1C(=O)O)[C@H](Cc1ccccc1)NC(=O)[C@@H]1CCCN1C(=O)CCCc1ccc(O)cc1` ({Butanoyl(4-(4-HOPh))}-PFGP-OH) was tested, and the Change was 1.5%.

These molecules were tested on Canis familiaris (assay: In vivo percent change in canine mean arterial blood pressure (MABP) at 3 ug/Kg/min.).
Type: functional, Canis lupus familiaris
Summary of the method: as §1
For `N=C(N)NCCC[C@H](NC[C@H](Cc1ccccc1)NC(=O)[C@@H]1CCCN1)C(=O)O`, the Change was 0%.
`Cl.NCCCNC(=O)[C@H](Cc1ccccc1)NC(=O)[C@@H]1CCCN1C(=O)CCCc1ccccc1` gave a Change of 0%.
`Cl.Cl.NCCCNC(=O)[C@H](Cc1ccccc1)NC(=O)[C@@H]1CCCN1` showed a Change of -0.5%.
Molecule `CC(CN[C@@H](CCCN=C(N)N)C(=O)O)(Cc1ccccc1)NC(=O)[C@@H]1CCCN1` (stereo not given in full) has a Change of 1%.
Molecule `O=C(NCC(=O)N1CCC[C@H]1C(=O)O)[C@H](Cc1ccccc1)NC(=O)[C@@H]1CCCN1C(=O)CCCc1ccc(O)cc1` ({Butanoyl(4-(4-HOPh))}-PFGP-OH) has a Change of -2%.

Each molecule was assayed on Canis familiaris (assay: In vivo percent change in canine mean arterial blood pressure (MABP) at 30 ug/Kg/min.).
Type: functional, Canis lupus familiaris
Summary of the method: as §1
With `N=C(N)NCCC[C@H](NC[C@H](Cc1ccccc1)NC(=O)[C@@H]1CCCN1)C(=O)O` the Change was 0%.
`Cl.NCCCNC(=O)[C@H](Cc1ccccc1)NC(=O)[C@@H]1CCCN1C(=O)CCCc1ccccc1` was tested, and the Change was 0%.
Work on `Cl.Cl.NCCCNC(=O)[C@H](Cc1ccccc1)NC(=O)[C@@H]1CCCN1` yielded a Change of 0%.
For `CC(CN[C@@H](CCCN=C(N)N)C(=O)O)(Cc1ccccc1)NC(=O)[C@@H]1CCCN1` (stereo not given in full), the Change was 1%.
In the case of `O=C(NCC(=O)N1CCC[C@H]1C(=O)O)[C@H](Cc1ccccc1)NC(=O)[C@@H]1CCCN1C(=O)CCCc1ccc(O)cc1` ({Butanoyl(4-(4-HOPh))}-PFGP-OH), the Change is reported as -1%.

Each molecule was assayed on Canis familiaris (assay: In vivo percent change in canine mean arterial blood pressure (MABP) at 300 ug/Kg/min.).
Type: functional, Canis lupus familiaris
Summary of the method: as §1
Work on `N=C(N)NCCC[C@H](NC[C@H](Cc1ccccc1)NC(=O)[C@@H]1CCCN1)C(=O)O` yielded a Change of -2%.
Work on `Cl.NCCCNC(=O)[C@H](Cc1ccccc1)NC(=O)[C@@H]1CCCN1C(=O)CCCc1ccccc1` yielded a Change of -2.7%.
Work on `Cl.Cl.NCCCNC(=O)[C@H](Cc1ccccc1)NC(=O)[C@@H]1CCCN1` yielded a Change of -3.5%.
With `CC(CN[C@@H](CCCN=C(N)N)C(=O)O)(Cc1ccccc1)NC(=O)[C@@H]1CCCN1` (stereo not given in full) the Change was -5%.
For `O=C(NCC(=O)N1CCC[C@H]1C(=O)O)[C@H](Cc1ccccc1)NC(=O)[C@@H]1CCCN1C(=O)CCCc1ccc(O)cc1` ({Butanoyl(4-(4-HOPh))}-PFGP-OH), the Change was -1.5%.

Each molecule was assayed on Canis familiaris (assay: In vivo percent change in canine renal blood flow (RBF) at 3 ug/Kg/min.).
Type: functional, Canis lupus familiaris, Kidney
Summary of the method: as §1
`N=C(N)NCCC[C@H](NC[C@H](Cc1ccccc1)NC(=O)[C@@H]1CCCN1)C(=O)O` gave a Change of 0%.
Molecule `Cl.NCCCNC(=O)[C@H](Cc1ccccc1)NC(=O)[C@@H]1CCCN1C(=O)CCCc1ccccc1` has a Change of 0%.
`Cl.Cl.NCCCNC(=O)[C@H](Cc1ccccc1)NC(=O)[C@@H]1CCCN1` was tested, and the Change was 3.5%.
In the case of `CC(CN[C@@H](CCCN=C(N)N)C(=O)O)(Cc1ccccc1)NC(=O)[C@@H]1CCCN1` (stereo not given in full), the Change is reported as 0%.
Work on `O=C(NCC(=O)N1CCC[C@H]1C(=O)O)[C@H](Cc1ccccc1)NC(=O)[C@@H]1CCCN1C(=O)CCCc1ccc(O)cc1` ({Butanoyl(4-(4-HOPh))}-PFGP-OH) yielded a Change of 2.5%.

These molecules were tested on Canis familiaris (assay: In vivo percent change in canine renal blood flow (RBF) at 30 ug/Kg/min.).
Type: functional, Canis lupus familiaris, Kidney
Summary of the method: as §1
In the case of `N=C(N)NCCC[C@H](NC[C@H](Cc1ccccc1)NC(=O)[C@@H]1CCCN1)C(=O)O`, the Change is reported as 3%.
`Cl.NCCCNC(=O)[C@H](Cc1ccccc1)NC(=O)[C@@H]1CCCN1C(=O)CCCc1ccccc1` showed a Change of 5%.
Work on `Cl.Cl.NCCCNC(=O)[C@H](Cc1ccccc1)NC(=O)[C@@H]1CCCN1` yielded a Change of 5%.
`O=C(NCC(=O)N1CCC[C@H]1C(=O)O)[C@H](Cc1ccccc1)NC(=O)[C@@H]1CCCN1C(=O)CCCc1ccc(O)cc1` ({Butanoyl(4-(4-HOPh))}-PFGP-OH) was tested, and the Change was -43%.

Each molecule was assayed on Canis familiaris (assay: In vivo percent change in canine renal blood flow (RBF) at 300 ug/Kg/min.).
Type: functional, Canis lupus familiaris, Kidney
Summary of the method: as §1
In the case of `N=C(N)NCCC[C@H](NC[C@H](Cc1ccccc1)NC(=O)[C@@H]1CCCN1)C(=O)O`, the Change is reported as 0%.
`Cl.NCCCNC(=O)[C@H](Cc1ccccc1)NC(=O)[C@@H]1CCCN1C(=O)CCCc1ccccc1` gave a Change of 6.5%.
`Cl.Cl.NCCCNC(=O)[C@H](Cc1ccccc1)NC(=O)[C@@H]1CCCN1` was tested, and the Change was 6.5%.
For `CC(CN[C@@H](CCCN=C(N)N)C(=O)O)(Cc1ccccc1)NC(=O)[C@@H]1CCCN1` (stereo not given in full), the Change was 7%.
For `O=C(NCC(=O)N1CCC[C@H]1C(=O)O)[C@H](Cc1ccccc1)NC(=O)[C@@H]1CCCN1C(=O)CCCc1ccc(O)cc1` ({Butanoyl(4-(4-HOPh))}-PFGP-OH), the Change was 7%.

What follows are molecules tested on Canis familiaris (assay: In vivo percent change in canine renal vascular resistance (RVR) at 3 ug/Kg/min.).
Type: functional, Canis lupus familiaris
Summary of the method: as §1
With `N=C(N)NCCC[C@H](NC[C@H](Cc1ccccc1)NC(=O)[C@@H]1CCCN1)C(=O)O` the Change was 0%.
Molecule `Cl.NCCCNC(=O)[C@H](Cc1ccccc1)NC(=O)[C@@H]1CCCN1C(=O)CCCc1ccccc1` has a Change of 0%.
For `Cl.Cl.NCCCNC(=O)[C@H](Cc1ccccc1)NC(=O)[C@@H]1CCCN1`, the Change was -3%.
With `CC(CN[C@@H](CCCN=C(N)N)C(=O)O)(Cc1ccccc1)NC(=O)[C@@H]1CCCN1` (stereo not given in full) the Change was 1%.
For `O=C(NCC(=O)N1CCC[C@H]1C(=O)O)[C@H](Cc1ccccc1)NC(=O)[C@@H]1CCCN1C(=O)CCCc1ccc(O)cc1` ({Butanoyl(4-(4-HOPh))}-PFGP-OH), the Change was -4.5%.

Each molecule was assayed on Canis familiaris (assay: In vivo percent change in canine renal vascular resistance (RVR) at 30 ug/Kg/min.).
Type: functional, Canis lupus familiaris
Summary of the method: as §1
`N=C(N)NCCC[C@H](NC[C@H](Cc1ccccc1)NC(=O)[C@@H]1CCCN1)C(=O)O` showed a Change of -3%.
With `Cl.Cl.NCCCNC(=O)[C@H](Cc1ccccc1)NC(=O)[C@@H]1CCCN1` the Change was -5%.
Molecule `CC(CN[C@@H](CCCN=C(N)N)C(=O)O)(Cc1ccccc1)NC(=O)[C@@H]1CCCN1` (stereo not given in full) has a Change of -6%.

What follows are molecules tested on Canis familiaris (assay: In vivo percent change in canine renal vascular resistance (RVR) at 300 ug/Kg/min.).
Type: functional, Canis lupus familiaris
Summary of the method: as §1
In the case of `N=C(N)NCCC[C@H](NC[C@H](Cc1ccccc1)NC(=O)[C@@H]1CCCN1)C(=O)O`, the Change is reported as -2%.
Molecule `Cl.NCCCNC(=O)[C@H](Cc1ccccc1)NC(=O)[C@@H]1CCCN1C(=O)CCCc1ccccc1` has a Change of -8.9%.
Work on `Cl.Cl.NCCCNC(=O)[C@H](Cc1ccccc1)NC(=O)[C@@H]1CCCN1` yielded a Change of -9%.
In the case of `CC(CN[C@@H](CCCN=C(N)N)C(=O)O)(Cc1ccccc1)NC(=O)[C@@H]1CCCN1` (stereo not given in full), the Change is reported as -11%.
Molecule `O=C(NCC(=O)N1CCC[C@H]1C(=O)O)[C@H](Cc1ccccc1)NC(=O)[C@@H]1CCCN1C(=O)CCCc1ccc(O)cc1` ({Butanoyl(4-(4-HOPh))}-PFGP-OH) has a Change of -8.5%.
